# Compounds with a hit are over-represented: about 2.6% of the library has one in this group of screens.
# SENP8 block-1: human SENP8 protease inhibitors, primary screen, biochemical, fluorescence, Nedd8 protein substrate, uHTS | actives 0.64% (n = 360,000) | Sentrin-specific protease 8 (Homo sapiens), Q96LD8 | inhibition, % at 20 µM | recombinant SENP8 | AID 602440, 2012; in the data active means inhibition mostly above about 40%, no sharp cut-off; inactive means mostly below about 27%
# Target sequence (Q96LD8 whole entry, looked up): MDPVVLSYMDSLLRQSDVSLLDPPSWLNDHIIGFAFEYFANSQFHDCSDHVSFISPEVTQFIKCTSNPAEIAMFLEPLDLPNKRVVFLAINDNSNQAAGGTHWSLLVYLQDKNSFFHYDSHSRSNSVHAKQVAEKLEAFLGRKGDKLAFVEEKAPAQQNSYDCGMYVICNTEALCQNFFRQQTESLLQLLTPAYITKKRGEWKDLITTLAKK
# SENP7 inh: SENP7 protease inhibitors, primary screen, biochemical, luminescence, uHTS. recombinant SENP7, Z-RLRGG-aminoluciferin luminescence, 40 min. inhibition, % at 5 µM. actives 1.5% (n = 330,000). AID 434973, 2010;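 active means inhibition above about 50% at the single test dose, limit read from the data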;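 further: plate controls were DMSO with enzyme for no effect and no enzyme buffer wells for full effect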
# Platelet DG rel: inhibitors of platelet dense granule secretion, primary screen, cell-based, MLPCN, human platelets; human platelet-rich plasma, SFLLRN dense granule ATP release, luminescence; inhibition, %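 (compounds screened at 7.5 µM in platelet-rich plasma)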; actives 0.22% (n = 300,000); AID 1663, 2009;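 active means mean replicate score, as percent of positive control, at or above 50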
# SENP6 inh: SENP6 protease inhibitors, primary screen, biochemical, luminescence, uHTS | Recombinant SENP6 catalytic domain, aminoluciferin luminescence | inhibition, % at 10 µM | actives 1.8% (n = 330,000) | AID 2599, 2010;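 active means inhibition above about 50% at the single tested dose, limit read from the data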;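 further: plate controls were DMSO wells with enzyme for no effect and DMSO wells lacking enzyme for full effect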
# SENP8 block-2: SENP8 protease inhibitors, primary screen, biochemical, luminescence | Sentrin-specific protease 8 (Homo sapiens), Q96LD8 | purified SENP8, Z-RLRGG-aminoluciferin cleavage | inhibition, % at 10 µM | actives 1.2% (n = 330,000) | AID 2540, 2010; in the data active means inhibition above about 50%
# SENP1 FRET inh: human SENP1 catalytic domain inhibitors, primary screen, biochemical, FRET, uHTS; inhibition, % at 10 µM; actives 0.21% (n = 360,000); recombinant SENP1 catalytic domain, CyPet-SUMO1-YPet FRET cleavage;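 active means inhibition at least 30% at 10 µM, raw YFP signal under a set limit, fluorescence ratio 0.5 to 1.5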;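 further: 0% = enzyme with DMSO and 100% = no enzyme wells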
# Target sequence (Q9P0U3 419-644 limits assumed): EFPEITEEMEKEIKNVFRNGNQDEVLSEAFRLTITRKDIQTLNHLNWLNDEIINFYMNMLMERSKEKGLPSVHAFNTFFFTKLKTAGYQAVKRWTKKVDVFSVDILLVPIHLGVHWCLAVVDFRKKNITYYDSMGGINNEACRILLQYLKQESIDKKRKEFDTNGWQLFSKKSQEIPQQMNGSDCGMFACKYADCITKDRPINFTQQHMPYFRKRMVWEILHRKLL
#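 Test system: hSENP1 catalytic domain, recombinant; Amount: 20 pM final SENP1 enzyme; Medium: Tris pH 8 buffer plus EDTA, NaCl, BME, BSA, NP40, catalase; Schedule: 50 min enzyme reaction, room temperature, light-protected; Technique: FRET fluorescence in CFP and YFP emission channels; Controls: no-enzyme wells low, DMSO-plus-enzyme wells high control.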
# SENP8 confirm: SENP8 protease inhibitors, retest, confirmation, biochemical, luminescence, single concentration. shares compounds with SENP7 inh. Recombinant SENP8, Z-RLRGG-aminoluciferin luminescence, 60 min. inhibition, % at 12.5 µM. actives 40% (n = 6,200). AID 488912, 2010;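 active means mean inhibition across replicates above about 50%, limit read from the data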
# SENP6 confirm: SENP6 protease inhibitors, confirmation, biochemical, luminescence, single concentration | shares compounds with SENP7 inh | recombinant SENP6, Z-RLRGG-aminoluciferin luminescence | inhibition, % at 12.5 µM | actives 58% (n = 6,200) | AID 488915, 2010
# SENP7 confirm: SENP7 protease inhibitors, retest, confirmation, biochemical, luminescence, single concentration; actives 69% (n = 6,200); recombinant SENP7, Z-RLRGG-aminoluciferin luminescence, 40 min; inhibition, % at 12.5 µM; shares compounds with SENP7 inh
# Casp3 select: caspase-3 protease inhibitors, confirmation, selectivity assay for SENP inhibitor project, biochemical, single concentration. inhibition, % at 12.5 µM. purified caspase-3, Z-DEVD-aminoluciferin luminescence, 60 min. actives 60% (n = 6,200). shares compounds with SENP7 inh;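 active means mean inhibition above about 50%, limit read from the data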;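 further: plate controls were enzyme with DMSO for no effect and wells without caspase-3 for full effect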
# Luc interf: luminescence interference (SENP counter-screen); AID 488919; Pre-incubated SENP8/Z-RLRGG-aminoluciferin, luciferase luminescence interference; shares compounds with SENP7 inh; actives 39% (n = 6,200); inhibition, % at 12.5 µM;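 active means mean inhibition above about 50% when retested at one dose, limit read from the data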;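 further: plate controls were DMSO wells with completed reaction for no effect and substrate without enzyme for full effect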
# An asterisk follows results filed as active; nt = not tested or not shown.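 How the source made its calls, unless noted: active means mean inhibition above about 50% in the one-dose retest (limit read from the data); inactive means the rest.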
SMILES,SENP8 block-1,SENP7 inh,Platelet DG rel,SENP6 inh,SENP8 block-2,SENP1 FRET inh,SENP8 confirm,SENP6 confirm,SENP7 confirm,Casp3 select,Luc interf
COc1ccc2oc3ccc(OC)cc3c(=O)c2c1,-270,89*,9,31,62*,-97,20,53*,70*,46,17
COc1cccc(C(=O)Nc2nc3ccccc3s2)c1,-17,91*,-3,90*,86*,-4,90*,91*,99*,83*,60*
Cc1ccc(Cl)c(N/C=C/C(=O)c2ccccc2)c1,-33,71*,5,77*,49,-52,46,60*,79*,50*,29
COc1cc2c(cc1OC)-c1cc3ccc4c(c3c[n+]1CC2)OCO4,-384,14,-12,50*,11,30,26,46,24,12,7
Cc1cc(C)c(-c2nc3ccccc3s2)[nH]1,-326,4,15,19,59*,-19,81*,90*,99*,76*,70*
Cn1cc(/C=C/C(=O)c2ccccc2)c2ccccc21,-252,79*,5,69*,63*,-38,6,74*,89*,45,43
Oc1ccc(Nc2ncnc3c2oc2ccccc23)cc1,-20,3,4,9,3,3,nt,nt,nt,nt,nt
Cc1ccsc1C(=O)OCC(=O)c1ccc(OC(F)F)cc1,15,97*,nt,95*,94*,2,69*,91*,102*,92*,29
NNC(=O)c1cccc(COc2ccc3c(c2)CCC3)c1,16,17,18,69*,44,2,68*,61*,88*,45,86*
CNS(=O)(=O)c1cccc(C(=O)OCc2csc(-c3ccccc3)n2)c1,-2,2,-1,-15,-14,0,nt,nt,nt,nt,nt
COc1cccc(/C=N/NC(=S)Nc2cccc(C(=O)O)c2)c1O,-203,98*,3,97*,95*,-10,98*,99*,102*,97*,84*
CCN(CC)c1ccc(/C=N/N2C(=O)c3ccccc3C2=O)c(O)c1,-1,-2,-24,1,-16,-29,nt,nt,nt,nt,nt
Cc1cc(NC(=O)COC(=O)C2CCN(S(=O)(=O)c3ccccc3)CC2)c([N+](=O)[O-])cc1C,13,-8,2,0,0,0,nt,nt,nt,nt,nt
O=c1ccnc(SCCc2ccccc2)[nH]1,13,-13,0,-21,-10,2,nt,nt,nt,nt,nt
COc1cc(S(=O)(=O)NCC2CCCO2)ccc1Br (stereo not drawn),8,-3,-1,1,-9,3,nt,nt,nt,nt,nt
O=S(=O)(NCC(c1ccco1)N1CCc2ccccc2C1)c1ccc(Br)cc1 (stereo not drawn),6,0,3,-3,1,-1,nt,nt,nt,nt,nt

# Screens (PubChem)
